Drawing on ChEMBL document CHEMBL1135061, “Synthesis, hydrolytic activation and cytotoxicity of etoposide prodrugs” (Bioorg Med Chem Lett, 2002), this text covers IC50, half-life and K obs for 3 compounds.

One data set concerns A2780. Briefly: Tested for cytotoxicity against Ovarian carcinoma parental type A2780 cell line expressing MDR-1 (-) gene. The format is functional, cell-based. The note with it: Homo sapiens. The method, boiled down:
(§1)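 XTT assay; 10,000 tumor cells/well preincubated 24 h at 37 °C, 5% CO2, then drug added directly from DMSO stocks over 100 fM to […] range. After 72 h XTT added, 4 h further incubation, OD read at 450 nm. IC50 (50% growth inhibition) derived from viability–dilution plots of duplicate runs.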

The test system of another data set is ADR5000 cell line. The data set can be described thus: Tested for cytotoxicity against Doxo resistant A2780 type ADR5000 cell line expressing MDR-1 (++) gene. The format is functional, cell-based. The note with it: Homo sapiens. The method, boiled down: as §1
Data set [1] relates to HT-29. The data set can be described thus: Tested for cytotoxicity against Colon carcinoma type HT-29 cell line expressing MDR-1 (-) gene; 35% of cells were affected. In kind it is functional, cell-based. The settings on record: Homo sapiens. Summed up:
as §1

Another data set relates to SW480. The data set can be described thus: Tested for cytotoxicity against Colon adenocarcinoma resistant type SW480 cell line expressing MDR-1 (+) gene; ~50% cells affected by drug. The format is functional, cell-based. The settings on record: Homo sapiens. The method, boiled down:
as §1

Another data set relates to VCR100. Briefly: Tested for cytotoxicity against T-lymphoblastoide VC resistant type VCR 100 cell line expressing MDR-1 (+) gene. The format is functional, cell-based, Homo sapiens. Summed up: as §1
Another data set has as its system MOVP-3. The data set can be described thus: Tested for cytotoxicity against VP 16 resistant Molt3 type MOVP-3 cell line expressing MDR-1 (++) gene. The format is functional, cell-based. The settings on record: Homo sapiens. The method, boiled down: as §1
A further data set relates to MOLT-3. Briefly: Tested for cytotoxicity against parental T-cell leukemia type Molt 3 cell line expressing MDR-1 (-) gene. In kind it is functional, cell-based. The note with it: Homo sapiens. Summed up:
as §1

A short description of data set [2]: Tested for half life period at 37 degree Celsius in PBS buffer at 10.5 pH containing human serum esterase. The format is ADME. The settings on record: pH 10.5. Summed up:
(§2)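 Drug at 37 °C in acetonitrile–aqueous buffer (20/80 vol%) at set pH, in human serum, or with pig liver carboxylic ester hydrolase. Serum samples pre-separated on C18 cartridges. Aliquots mixed 1:1 with acetonitrile, centrifuged, supernatant analysed by HPLC peak areas. First-order log conversion–time plots; k_obs and t1/2 from slopes; mean ± SD.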

A short description of data set [3]: Tested for half life period at 37 degree Centigrade in PBS buffer at 7.3 pH containing human serum esterase. The note with it: pH 7.3. The format is ADME. The method, boiled down: as §2
Data set [4] in a line: Tested for half life period at 37 degree Celsius in PBS buffer at 8.0 pH containing human serum esterase. The format is ADME. The note with it: pH 8. Summed up:
as §2

The nature of data set [5]: Tested for half life period at 37 degree Celsius in PBS buffer at 8.8 pH containing human serum esterase. The format is ADME. The note with it: pH 8.8. The method, boiled down: as §2
For data set [6], the system named is HT-29. Briefly: Tested for cytotoxicity against Colon carcinoma type HT-29 cell line expressing MDR-1 (-) gene. In kind it is functional, cell-based. The settings on record: Homo sapiens. The method, boiled down: as §1
Data set [7] concerns the target Cholinesterase (Homo sapiens) (UniProt P06276). Briefly: Tested for rate constant at 37 degree Celsius in PBS buffer at 7.3 pH in human serum containing porcine liver esterase expressed in 10 e-3 min e-1. The format is cell-free. Summed up:
(§3)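 Prodrug dissolved at 37 °C in 20/80 vol% acetonitrile–aqueous PBS at the stated pH, in human serum, or with pig liver carboxylic ester hydrolase. Serum samples were pre-cleaned on C18 cartridges. Aliquots were quenched with an equal volume of acetonitrile and centrifuged, and the supernatant was analysed by HPLC peak area. k_obs was taken from the slope of first-order log conversion–time plots and reported as mean ± SD.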

For data set [8] the target is unchanged. The data set can be described thus: Tested for rate constant at 37 degree Celsius in PBS buffer at 8.0 pH containing human serum esterase expressed in 10 e-3 min e-1. The method, boiled down:
as §3

For data set [9] the target is unchanged. The data set can be described thus: Tested for rate constant at 37 degree Celsius in PBS buffer at 8.8 pH containing human serum esterase expressed in 10 e-3 min e-1. The method, boiled down:
as §3

The target is the same in data set [10]. Briefly: Tested for rate constant at 37 degree Celsius in PBS buffer at 10.5 pH containing human serum esterase expressed in 10 e-3 min e-1. Summed up: as §3
Data set [11] in a line: Tested for half life period at 37 degree Celsius in PBS buffer at 11.8 pH containing porcine liver esterase. In kind it is ADME, Sus scrofa. The note with it: pig, pH 11.8. The method, boiled down: as §2
Data set [12] is described as follows: Tested for half life period at 37 degree Celsius in PBS buffer at 7.3 pH containing porcine liver esterase. In kind it is ADME, Sus scrofa. The note with it: pig, pH 7.3. The method, boiled down:
as §2

The nature of data set [13]: Tested for half life period at 37 degree Celsius in PBS buffer at 7.3 pH in containing porcine liver esterase. The format is ADME, Sus scrofa. The note with it: pig, pH 7.3. Summed up: as §2
For data set [14], the target named is T1, S-formylglutathione hydrolase (Sus scrofa) (UniProt Q9GJT2).
T1 sequence (whole entry): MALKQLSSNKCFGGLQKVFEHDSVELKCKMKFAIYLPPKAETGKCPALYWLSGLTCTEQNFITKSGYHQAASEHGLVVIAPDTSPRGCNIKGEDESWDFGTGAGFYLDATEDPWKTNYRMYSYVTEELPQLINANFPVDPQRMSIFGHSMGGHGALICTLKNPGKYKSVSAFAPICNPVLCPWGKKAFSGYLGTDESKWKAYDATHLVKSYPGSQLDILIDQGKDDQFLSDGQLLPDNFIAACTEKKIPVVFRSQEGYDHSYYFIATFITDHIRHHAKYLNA
Briefly: Tested for rate constant at 37 degree Celsius in PBS buffer at 11.8 pH containing porcine liver esterase expressed in 10 e-3 min e-1. Summed up: as §2

In general, IC50 refers to the concentration that gives 50% inhibition. One may read the half-life as how long it takes for the measured level to halve. A lower half-life goes with fast loss.

Cholinesterase (Homo sapiens), sequence (P06276 whole entry): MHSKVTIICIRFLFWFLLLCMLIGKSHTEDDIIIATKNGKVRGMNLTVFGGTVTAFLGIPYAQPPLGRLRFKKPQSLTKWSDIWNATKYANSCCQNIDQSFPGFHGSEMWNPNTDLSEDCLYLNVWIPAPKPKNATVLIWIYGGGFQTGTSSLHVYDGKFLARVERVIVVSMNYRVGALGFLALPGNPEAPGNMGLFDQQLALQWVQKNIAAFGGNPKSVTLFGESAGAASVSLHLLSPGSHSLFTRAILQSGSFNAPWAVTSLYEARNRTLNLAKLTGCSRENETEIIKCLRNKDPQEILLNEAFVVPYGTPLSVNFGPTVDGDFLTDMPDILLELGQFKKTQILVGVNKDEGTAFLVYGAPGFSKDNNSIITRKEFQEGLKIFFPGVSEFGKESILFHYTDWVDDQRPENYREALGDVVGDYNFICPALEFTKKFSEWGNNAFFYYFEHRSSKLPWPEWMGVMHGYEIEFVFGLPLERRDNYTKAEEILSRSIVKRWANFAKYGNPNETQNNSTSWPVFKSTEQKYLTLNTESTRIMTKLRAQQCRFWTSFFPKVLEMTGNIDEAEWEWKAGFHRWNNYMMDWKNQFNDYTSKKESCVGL

Take `COc1cc([C@@H]2c3cc4c(cc3[C@@H](O[C@@H]3O[C@@H]5CO[C@@H](C)O[C@H]5[C@H](O)[C@H]3O)[C@H]3COC(=O)[C@H]23)OCO4)cc(OC)c1O` [ETOPOSIDE]: the IC50 in the data set on A2780 was determined as 65000 nM; with ADR5000 cell line, 100000 nM; in the data set on HT-29 [1] it was 10000 nM; in the data set with SW480, 50000 nM; in the data set on VCR100 it was 15500 nM; in the data set with MOVP-3 it was 7550 nM. In addition, the IC50 with MOLT-3 worked out at 65 nM.
`COc1cc([C@@H]2c3cc4c(cc3C(O[C@@H]3O[C@H]5CO[C@@H](C)O[C@H]5[C@H](O)[C@@H]3O)C3COC(=O)[C@@H]32)OCO4)cc(OC)c1OC(=O)OCC(O)CO` (stereo partly drawn): the half-life in data set [2] was 6.93 min; in data set [3], 0.934 h; in data set [4] it was 3.61 h; in data set [5], 1.62 h. Besides, the IC50 in the data set with A2780 was found to be 580 nM; with ADR5000 cell line, 38000 nM; with HT-29 [6], 5.7 nM; in the data set with SW480, 110 nM; in the data set on VCR100, 7600 nM; with MOVP-3, 50 nM. Besides, the IC50 in the data set on MOLT-3 came out at 35 nM. Also, the K obs in data set [7] was 12.4; in data set [8], 3.2; in data set [9], 7.14; in data set [10] it was 100.
On to `COc1cc([C@@H]2c3cc4c(cc3C(O[C@@H]3O[C@H]5CO[C@@H](C)O[C@H]5[C@H](O)[C@@H]3O)C3COC(=O)[C@@H]32)OCO4)cc(OC)c1OC(=O)OCC1COC(C)(C)O1` (stereo partly drawn), for which the half-maximal inhibitory concentration (IC50) amounted to 90 nM with A2780; 6500 nM with ADR5000 cell line; 3.5 nM with HT-29 [6]; 110 nM in the data set with SW480; 3200 nM in the data set on VCR100; 12 nM in the data set with MOVP-3. Also, the IC50 in the data set with MOLT-3 amounted to 10 nM. Further, the half-life turned out to be 1.39 h in [11], 0.236 h in data set [12] and 12.5 h in data set [13]. Further, in data set [14], the K obs turned out to be 8.33.
